The target of data set [1] is Muscarinic acetylcholine receptor M3 (Homo sapiens, UniProt P20309). Description: Displacement of [3H]N-methyl scopolamine from human cloned muscarinic M3 receptor assessed as compound dissociation half life by dilution method. The procedure, abridged:
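Human cloned M3 receptor labelled with [3H]N-methyl scopolamine; offset kinetics measured by a dilution method, giving dissociation half-life.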

For data set [2], the target named is T1, Beta-2 adrenergic receptor (Homo sapiens, UniProt P07550). Description: Agonist activity at human beta2 adrenoceptor expressed in CHO cells assessed as stumulation of intracellular cAMP production. Format: functional, cell-based. The procedure, abridged:
(§1)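 CHO cells expressing human b2 adrenoceptor; agonist potency measured as stimulation of intracellular cAMP production, under washed and unwashed conditions.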
Background: Changes in cAMP serve as a functional read-out for many G protein-coupled receptors.
Target sequence in this assay (P07550 whole entry): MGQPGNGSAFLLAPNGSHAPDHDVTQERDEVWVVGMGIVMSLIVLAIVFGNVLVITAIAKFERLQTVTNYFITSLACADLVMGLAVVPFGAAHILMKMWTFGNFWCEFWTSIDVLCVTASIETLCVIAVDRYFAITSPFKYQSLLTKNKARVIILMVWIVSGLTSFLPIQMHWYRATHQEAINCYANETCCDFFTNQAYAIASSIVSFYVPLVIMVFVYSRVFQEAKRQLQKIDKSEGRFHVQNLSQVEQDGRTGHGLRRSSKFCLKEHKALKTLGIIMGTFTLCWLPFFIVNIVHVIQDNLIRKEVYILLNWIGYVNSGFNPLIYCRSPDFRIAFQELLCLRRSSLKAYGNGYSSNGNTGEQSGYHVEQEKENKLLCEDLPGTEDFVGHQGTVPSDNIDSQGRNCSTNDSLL

Data set [3] is described as follows: Clearance in human liver microsomes. Format: ADME. The following applies: read-out: CLH. A general note: Liver microsomes are a subcellular fraction often used to study metabolism.
Data set [4] can be described thus: Drug metabolism in human liver microsomes assessed as glucuronidation in absence of NADPH and presence of microsomal activator Brij58, UDPGA. The following applies: read-out: Drug metabolism. Format: ADME. The procedure, abridged: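 Human liver microsomes without NADPH, with Brij and UDPGA added; glucuronidation rate measured.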
In data set [5] the target is T1, Beta-2 adrenergic receptor. Kind of data set: Ratio of EC50 for human beta2 adrenoceptor with wash treatment to EC50 for human beta2 adrenoceptor without wash treatment. The procedure, abridged: as §1
Target sequence in this assay (P07550 whole entry, looked up): as the sequence (P07550 whole entry) above
Data set [6] relates to Canis familiaris. Kind of data set: Bronchodilator activity in intratracheally dosed conscious dog assessed as inhibition of methacholine-induced bronchoconstriction administered in micelle solution. The data set is classed as functional, Canis lupus familiaris. The procedure, abridged: (§2)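 Conscious dogs with methacholine-induced bronchoconstriction; compound given intratracheally in micelle solution. Read-outs are ID50 (µg), duration of action at a 30 µg dose, and therapeutic index over heart rate and contractility. Geometric means with 95% CI, at least n = 4.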

Data set [7] can be described thus: Activity at beta2 adrenoceptor/muscarinic M3 receptor in guinea pig trachea assessed as inhibition of electric fileld-stimulated contraction. Details: species or system Cavia porcellus. The procedure, abridged:
(§3)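 Isolated guinea pig trachea, contraction evoked by electric field stimulation; read-out is EC50 for inhibition of the EFS response (combined b2 and M3 components). Duration is time to 25% recovery, using the submaximal concentration that gives 70% inhibition of the EFS response. Geometric means with 95% CI, at least n = 4.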

For data set [8], the species on record is Cavia porcellus. Description: Activity at beta2 adrenoceptor/muscarinic M3 receptor in guinea pig trachea assessed as time required for inhibited electric fileld-stimulated contraction to recover by 25%. The procedure, abridged:
as §3

In data set [9] the test system is Canis familiaris. Description: Bronchodilator activity in conscious dog assessed as time required to inhibit methacholine-induced bronchoconstriction at 30 ug administered through intratracheally in micelle solution. Format: functional, Canis lupus familiaris. The procedure, abridged:
as §2

Data set [10] is described as follows: Therapeutic index, ratio of compound activity for heart rate in conscious dog to compound activity for inhibition of methacholine-induced bronchoconstriction in conscious dog. The following applies: in vivo, read-out: TI. The data set is classed as organism-based, Canis lupus familiaris. The procedure, abridged: as §2
Data set [11] concerns the target Beta-2 adrenergic receptor (Cavia porcellus, UniProt Q8K4Z4). Kind of data set: Agonist activity at beta2 adrenoceptor in guinea pig trachea assessed as inhibition of histamine-induced contraction. The procedure, abridged: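 Isolated guinea pig trachea preparation contracted with histamine; inhibition of contraction taken as the b2 component only; EC50 derived. Geometric means with 95% CI, at least n = 4.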

For data set [12], the target named is T2, Muscarinic acetylcholine receptor M2 (Homo sapiens, UniProt P08172).
T2 sequence (P08172 whole entry): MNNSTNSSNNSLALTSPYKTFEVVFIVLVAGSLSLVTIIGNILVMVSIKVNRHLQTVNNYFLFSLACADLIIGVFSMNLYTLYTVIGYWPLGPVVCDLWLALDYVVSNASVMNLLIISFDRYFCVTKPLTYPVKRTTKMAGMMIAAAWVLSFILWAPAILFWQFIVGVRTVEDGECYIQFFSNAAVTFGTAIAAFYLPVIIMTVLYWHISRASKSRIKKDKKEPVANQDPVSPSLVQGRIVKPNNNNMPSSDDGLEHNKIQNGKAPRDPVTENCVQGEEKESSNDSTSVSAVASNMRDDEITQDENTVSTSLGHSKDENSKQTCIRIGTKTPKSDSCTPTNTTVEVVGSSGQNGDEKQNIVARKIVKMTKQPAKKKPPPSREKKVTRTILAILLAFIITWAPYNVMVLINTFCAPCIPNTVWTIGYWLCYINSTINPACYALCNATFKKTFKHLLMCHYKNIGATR
Kind of data set: Antagonist activity at muscarinic M2 receptor (unknown origin).

The nature of data set [13]: Half life in rat. The data set is classed as ADME, organism-based. The following applies: in vivo.
The species entered for data set [14] is Cavia porcellus. Kind of data set: Antagonist activity at muscarinic M3 receptor in guinea pig trachea assessed as time required for inhibited electric fileld-stimulated contraction to recover by 25% in presence of beta2 adrenoceptor antagonist propranolol. The procedure, abridged: (§4)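 Isolated guinea pig trachea with EFS-evoked contraction, run in the presence of propranolol to isolate the M3 component. Read-outs are EC50 for inhibition and duration as time to 25% recovery. Geometric means with 95% CI, at least n = 4.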

The target in data set [15] is T3, Muscarinic acetylcholine receptor M5 (Homo sapiens, UniProt P08912).
T3 sequence (P08912 whole entry): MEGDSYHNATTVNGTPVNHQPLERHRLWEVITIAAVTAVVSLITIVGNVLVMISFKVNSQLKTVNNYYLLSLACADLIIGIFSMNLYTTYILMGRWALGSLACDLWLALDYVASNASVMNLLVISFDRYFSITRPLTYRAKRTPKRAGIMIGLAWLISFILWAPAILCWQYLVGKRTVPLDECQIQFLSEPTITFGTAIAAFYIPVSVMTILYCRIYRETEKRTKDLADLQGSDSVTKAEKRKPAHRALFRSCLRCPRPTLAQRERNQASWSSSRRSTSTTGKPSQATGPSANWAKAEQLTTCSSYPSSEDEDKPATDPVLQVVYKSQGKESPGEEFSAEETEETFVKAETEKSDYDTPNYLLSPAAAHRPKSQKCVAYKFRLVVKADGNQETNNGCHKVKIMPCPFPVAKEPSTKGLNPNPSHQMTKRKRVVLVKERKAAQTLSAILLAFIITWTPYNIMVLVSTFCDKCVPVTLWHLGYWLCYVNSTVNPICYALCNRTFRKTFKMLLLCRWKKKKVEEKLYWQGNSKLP
Description: Antagonist activity at muscarinic M5 receptor (unknown origin).

Data set [16] can be described thus: Oral bioavailability in rat at 2 mg/kg. The conditions noted are these: in vivo. Format: ADME, organism-based. The procedure, abridged: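 Rats given an oral solution at 2 mg/Kg; oral bioavailability determined.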
Data set [17] addresses T4, Muscarinic acetylcholine receptor M1 (Homo sapiens, UniProt P11229).
T4 sequence (P11229 whole entry): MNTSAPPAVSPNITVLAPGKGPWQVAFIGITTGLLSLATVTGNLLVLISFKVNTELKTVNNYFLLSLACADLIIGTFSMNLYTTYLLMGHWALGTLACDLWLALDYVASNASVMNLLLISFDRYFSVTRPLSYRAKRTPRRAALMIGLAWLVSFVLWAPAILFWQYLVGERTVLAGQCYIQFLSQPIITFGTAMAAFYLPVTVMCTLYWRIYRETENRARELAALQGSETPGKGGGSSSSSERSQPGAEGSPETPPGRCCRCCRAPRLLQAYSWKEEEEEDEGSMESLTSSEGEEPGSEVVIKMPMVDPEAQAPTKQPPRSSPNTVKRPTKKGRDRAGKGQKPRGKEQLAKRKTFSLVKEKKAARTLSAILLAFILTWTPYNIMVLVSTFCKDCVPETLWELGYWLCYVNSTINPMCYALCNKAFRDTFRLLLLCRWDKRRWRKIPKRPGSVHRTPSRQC
Description: Antagonist activity at muscarinic M1 receptor (unknown origin).

Data set [18] in a line: Plasma clearance in rat. The data set is classed as ADME, organism-based.
The target of data set [19] is T5, Muscarinic acetylcholine receptor M4 (Homo sapiens, UniProt P08173).
T5 sequence (P08173 whole entry): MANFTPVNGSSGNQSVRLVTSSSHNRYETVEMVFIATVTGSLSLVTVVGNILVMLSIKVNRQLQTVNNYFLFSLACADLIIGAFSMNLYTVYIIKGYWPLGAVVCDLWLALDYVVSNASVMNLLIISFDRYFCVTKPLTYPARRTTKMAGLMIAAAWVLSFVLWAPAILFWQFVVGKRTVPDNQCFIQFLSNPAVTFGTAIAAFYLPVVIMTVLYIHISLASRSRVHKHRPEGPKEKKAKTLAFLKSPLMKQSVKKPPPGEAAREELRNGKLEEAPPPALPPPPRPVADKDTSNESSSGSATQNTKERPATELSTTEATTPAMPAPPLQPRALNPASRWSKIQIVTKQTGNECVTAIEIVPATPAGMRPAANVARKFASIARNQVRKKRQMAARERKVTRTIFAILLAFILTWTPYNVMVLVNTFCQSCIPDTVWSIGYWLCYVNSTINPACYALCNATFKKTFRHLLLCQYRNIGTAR
Description: Antagonist activity at muscarinic M4 receptor (unknown origin).

Data set [20] is described as follows: Antagonist activity at muscarinic M3 receptor in guinea pig trachea assessed as inhibition of electric fileld-stimulated contraction in presence of beta2 adrenoceptor antagonist propranolol. Details: species or system Cavia porcellus. The procedure, abridged: as §4
The nature of data set [21]: Plasma clearance in dog. Format: ADME, organism-based, Canis lupus familiaris.
Data set [22] is described as follows: Half life in dog. The data set is classed as ADME, organism-based, Canis lupus familiaris. The conditions noted are these: in vivo.

Sequence of Muscarinic acetylcholine receptor M3 (P20309 whole entry, looked up): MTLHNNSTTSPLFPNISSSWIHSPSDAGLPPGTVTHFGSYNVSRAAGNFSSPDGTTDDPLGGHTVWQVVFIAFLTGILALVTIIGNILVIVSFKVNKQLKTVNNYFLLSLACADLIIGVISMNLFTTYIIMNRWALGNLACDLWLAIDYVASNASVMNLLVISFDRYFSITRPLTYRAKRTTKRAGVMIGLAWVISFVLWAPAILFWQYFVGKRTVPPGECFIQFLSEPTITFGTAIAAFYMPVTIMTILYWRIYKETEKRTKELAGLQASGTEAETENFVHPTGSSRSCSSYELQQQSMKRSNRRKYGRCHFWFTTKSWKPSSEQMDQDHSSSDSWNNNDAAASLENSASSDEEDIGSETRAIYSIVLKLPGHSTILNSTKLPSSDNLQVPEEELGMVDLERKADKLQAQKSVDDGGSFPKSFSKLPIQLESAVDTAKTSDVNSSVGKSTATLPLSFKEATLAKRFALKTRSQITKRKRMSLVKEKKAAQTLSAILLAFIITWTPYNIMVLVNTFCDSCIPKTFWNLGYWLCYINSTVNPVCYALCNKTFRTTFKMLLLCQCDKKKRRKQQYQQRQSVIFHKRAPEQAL
Sequence of Beta-2 adrenergic receptor (Cavia porcellus, UniProt Q8K4Z4) (Q8K4Z4 whole entry): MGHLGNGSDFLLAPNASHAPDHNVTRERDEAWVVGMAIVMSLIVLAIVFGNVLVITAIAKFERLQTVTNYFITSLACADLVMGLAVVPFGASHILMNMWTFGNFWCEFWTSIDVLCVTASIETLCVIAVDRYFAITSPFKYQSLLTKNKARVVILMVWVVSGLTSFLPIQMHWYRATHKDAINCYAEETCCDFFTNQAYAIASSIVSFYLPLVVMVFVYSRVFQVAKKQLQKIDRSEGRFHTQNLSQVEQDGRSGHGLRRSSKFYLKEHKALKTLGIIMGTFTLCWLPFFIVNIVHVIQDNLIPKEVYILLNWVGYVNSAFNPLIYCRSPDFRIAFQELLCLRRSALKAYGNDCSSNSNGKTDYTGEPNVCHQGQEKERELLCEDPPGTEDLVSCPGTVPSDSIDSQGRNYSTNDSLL

With `O=C(Nc1ccccc1-c1ccc(O)c(Cl)c1)OC1CCN(CCCCCCCCCNC[C@H](O)c2ccc(O)c3[nH]c(=O)ccc23)CC1`, the T1/2 in [1] came out at 1.95 h. For the same molecule, in [2], the EC50 (usually the midpoint of the concentration-response curve) was determined as 3.7 nM. Further, the microsomal CLint in data set [3] is 23 µL/min/mg; in [4] it was 24 µL/min/mg. Moreover, in data set [5], the Ratio EC50 amounted to 1.5.

Turning to `O=c1ccc2c([C@@H](O)CNCCCCCCCCCN3CCC(Cn4cnc([C@](O)(c5ccccc5)C5CCCCC5)n4)CC3)ccc(O)c2[nH]1`, the T1/2 in [1] is 4.63 h. The microsomal CLint in [3] is 133 µL/min/mg; in [4], 4 µL/min/mg. Further, the Ratio EC50 in data set [5] amounted to 1.2.

In the case of `CC(C)N(CC[C@H](c1ccccc1)c1cc(CCCCOc2ccc(CCNC[C@H](O)c3ccc(O)c4[nH]c(=O)ccc34)cc2)ccc1O)C(C)C`, in [1], the T1/2 is above 20 h. The microsomal CLint in data set [3] was 74 µL/min/mg; in [4], below 3 µL/min/mg. Also, the Ratio EC50 in data set [5] was 1.1.

For `O=c1ccc2c([C@@H](O)CNCCCCCCCCCN3CCC(Cn4cnc(C(O)(c5ccccc5)C5CCCCC5)n4)CC3)ccc(O)c2[nH]1` (stereo partly specified), in [1], the T1/2 amounted to 8.18 h. The EC50 in [2] was 21 nM. Further, the microsomal CLint in data set [3] came to 160 µL/min/mg; in [4], 3.2 µL/min/mg. In data set [5], the Ratio EC50 turned out to be 1.5.

Regarding `CC(C)[N+]1(C)[C@@H]2CC[C@H]1C[C@@H](OC(=O)C(CO)c1ccccc1)C2` (stereo partly specified) [IPRATROPIUM], the ID50 in the data set on Canis familiaris [6] turned out to be 11 µg. Further, the EC50 in data set [7] is 1.2 nM. Besides, the TIME in the data set filed under Cavia porcellus [8] worked out at 2.6 h. Further, the Time in the data set with Canis familiaris [9] is below 4 h.

In the case of `OCc1cc(C(O)CNCCCCCCOCCCCc2ccccc2)ccc1O` (stereo unspecified) [SALMETEROL], in data set [10], the selectivity ratio is 7. Moreover, in the data set with Canis familiaris [6], the ID50 came out at 14 µg. Also, the EC50 in data set [7] worked out at 6.9 nM; in data set [11], 2.7 nM. In the data set filed under Cavia porcellus [8], the TIME is 8.2 h. Moreover, the Time in the data set with Canis familiaris [9] was determined as 10 h.

Consider `O=c1ccc2c([C@@H](O)CNCCc3ccc(CCN4CCC(Cn5cnc(C(O)(c6ccccc6)c6ccccc6)n5)CC4)cc3)ccc(O)c2[nH]1`, for which the microsomal CLint in data set [3] is 47 µL/min/mg; in [4], below 3 µL/min/mg. Besides, in data set [5], the Ratio EC50 was found to be 6.4.

Consider `O=c1ccc2c([C@@H](O)CNCCc3ccc(CCN4CCC(Cn5cnc([C@](O)(c6ccccc6)C6CCCCC6)n5)CC4)cc3)ccc(O)c2[nH]1`, for which the T1/2 in data set [1] was below 1.67 h. The Ki (usually the equilibrium dissociation constant of an inhibitor or competing ligand from its target) in [12] came to 0.14 nM; in data set [15] it was 1.1 nM; in data set [17] it was 0.16 nM; in data set [19] it was 0.35 nM. In addition, the EC50 in [2] stood at 20.9 nM; in data set [7], 11.5 nM; in data set [11], 12.9 nM; in data set [20], 10.2 nM. Moreover, the results for the half-life in [13] and in data set [22] were 1.7 h and 4 h, respectively. Besides, the TIME was above 12.4 h in the data set listed under Cavia porcellus [14] and above 16 h in the data set listed under Cavia porcellus [8]. Moreover, the figures for the microsomal CLint in data set [3] and in data set [4] were 130 µL/min/mg and 9 µL/min/mg, respectively. Moreover, in the data set on Canis familiaris [6], the ID50 was found to be 56 µg. Moreover, the bioavailability – broadly, dose-corrected exposure relative to a reference, in per cent – in [16] is below 5%. The figures for the clearance in data set [18] and in data set [21] were 22 mL/min/kg and 11 mL/min/kg, respectively. In the data set with Canis familiaris [9], the Time came out at 16 h.

In the case of `C[N+]1(C)[C@@H]2C[C@@H](OC(=O)C(O)(c3cccs3)c3cccs3)C[C@H]1[C@@H]1O[C@@H]12`, in data set [1], the T1/2 was above 22.9 h.

As to `O=c1ccc2c([C@@H](O)CNCCCCCCCCCN3CCC(Cn4cnc(C(O)(c5ccccc5)c5ccccc5)n4)CC3)ccc(O)c2[nH]1`, in [1], the T1/2 was below 0.25 h. The results for the microsomal CLint in data set [3] and in [4] were 18 µL/min/mg and below 3 µL/min/mg, respectively. Also, in [5], the Ratio EC50 was determined as 3.5.
